Converted amounts (≈) assume the structure as drawn.

One series can be described thus: PAMPA. Particulars: for Papp at 5 h, 500 µM: pH 7.4. In kind it is in vitro ADME. On the technique in general: The PAMPA barrier holds no transporters, so it reflects passive diffusion.
In the next series the test system is C. neoformans. Briefly: Antifungal MIC, liquid growth inhibition. It counts as cell-based. To be noted: Cryptococcus neoformans, 24 h, read-out: Antifungal activity, MIC90. In outline:
(§1)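 Clinical isolates from patient specimens, one isolate per patient. Yeasts were grown in YPD at 37 °C for 16 h with 150 rpm shaking, then subcultured to OD 0.3. Inoculum was set to 0.5 McFarland and diluted 1:500 in RPMI 1640 […]. CLSI broth microdilution used final compound concentrations of 256–0.125 µg/mL. MIC90 is the concentration inhibiting 90% of the strains tested per species.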

The next series relates to C. tropicalis. Briefly: Antifungal MIC, liquid growth inhibition. It counts as cell-based. Particulars: Candida tropicalis, 24 h, read-out: Antifungal activity, MIC90. In outline:
as §1

The subject of a further series is C. albicans. Nature of the series: Antifungal MIC, liquid growth inhibition. In kind it is cell-based. Particulars: Candida albicans, 24 h, read-out: Antifungal activity, MIC90. In outline:
as §1

The term Papp denotes the rate of passage across a membrane or cell layer, normalised by area and donor concentration. Read a high Papp as fast passage. Turning to `Cn1c(=O)c2c(ncn2C)n(C)c1=O` [Caffeine], in “PAMPA”, the Papp at 5 h, 500 µM stood at 1.84 ×10⁻⁶ cm/s. For the same compound, the Membrane retention in the series “PAMPA” (phosphatidylcholine in dodecane, pH 7.4, 5 h, r.t.) was 3.2%.

In the series “PAMPA”, `O=C(N[C@H](CO)[C@H](O)c1ccc([N+](=O)[O-])cc1)C(Cl)Cl` [Chloramphenicol] yielded a Papp at 5 h, 500 µM of 0.3 ×10⁻⁶ cm/s.

A word on the MIC90: it is the lowest concentration that inhibits either 90% of growth or 90% of the strains tested, depending on the study. For `OC(Cn1cncn1)(Cn1cncn1)c1ccc(F)cc1F` [F, Fluconazole], the MIC90 in the series with C. neoformans, in the series with C. tropicalis and in the series on C. albicans was 2 µg/mL (≈ 6.53 µM) throughout.
